For this test, the system named is Influenza A virus. Briefly: Inhibition of Influenza A virus wild type M2 proton channel expressed in Xenopus laevis oocyte at 100 uM after 2 mins by two-electrode […] clamp assay. The method in brief: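 Full-length AM2 (WT) was expressed in Xenopus oocyte membranes and recorded by two-electrode voltage clamp during low-pH activation. Percent inhibition was read after only 2 min of exposure, before equilibrium was reached. IC50 values from this read-out are apparent kinetic values, not equilibrium dissociation constants.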

The compound `OC1CCC(CNC23CC4CC(CC(C4)C2)C3)CC1` (racemic) had an inhibition of 16%.
The value for `Nc1ccc(CNC23CC4CC(CC(C4)C2)C3)cc1` was 31%; that for `c1cnn(-c2ccc(CNC34CC5CC(CC(C5)C3)C4)cc2)c1` was 4%; that for `COc1ccc(CNC23CC4CC(CC(C4)C2)C3)c(OC)c1` was 16%.
The compound `Oc1ccccc1CNC12CC3CC(CC(C3)C1)C2` gave an inhibition of 81%.
Compound `CC(=O)Nc1ccc(CNC23CC4CC(CC(C4)C2)C3)cc1` came in with an inhibition of 3%.
For `Oc1cccc(CNC23CC4CC(CC(C4)C2)C3)c1` the value was 88%.
As to `c1cc(CNC23CC4CC(CC(C4)C2)C3)ccn1`, the inhibition stood at 6%.
Compound `COc1ccc(CNC23CC4CC(CC(C4)C2)C3)cc1O` came in with an inhibition of 46%.
In turn, `c1nc2cc(CNC34CC5CC(CC(C5)C3)C4)ccc2[nH]1` had an inhibition of 26%.
The value for `Oc1ccc(/C=N/C23CC4CC(CC(C4)C2)C3)cc1` was 81%; that for `c1cn(-c2ccc(CNC34CC5CC(CC(C5)C3)C4)cc2)cn1` was 4%.
The value for `Oc1ccc(CNC23CC4CC(CC(C4)C2)C3)cc1` was 67%.
As to `COc1ccccc1CNC12CC3CC(CC(C3)C1)C2`, the inhibition is 22%.
In turn, `COc1cc(CNC23CC4CC(CC(C4)C2)C3)ccc1O` came in with an inhibition of 76%.
For `c1cc(CNC23CC4CC(CC(C4)C2)C3)co1` the value was 73%; for `O=[N+]([O-])c1cc(CNC23CC4CC(CC(C4)C2)C3)ccc1O`, 66%.
The value for `CS(=O)(=O)c1ccc(CNC23CC4CC(CC(C4)C2)C3)cc1` was 45%; that for `COc1ccc(CN(C)C23CC4CC(CC(C4)C2)C3)cc1` was 34%.
For `C[C@@H]1[C@@H](/N=C/c2ccc(O)cc2)C[C@H]2C[C@@H]1C2(C)C` the value was 91%; for `C[S+]([O-])c1ccc(CNC23CC4CC(CC(C4)C2)C3)cc1` (stereo unspecified), 2%.
Take `NCc1ccc(CNC23CC4CC(CC(C4)C2)C3)cc1`: the inhibition turned out to be 3%.
The value for `CC(=O)c1ccc(CNC23CC4CC(CC(C4)C2)C3)cc1` was 2%.
On to `c1cc2cn[nH]c2cc1CNC12CC3CC(CC(C3)C1)C2`, for which the inhibition came to 79%.
The value for `COc1ccc(CNC23CC4CC(CC(C4)C2)C3)c(O)c1` was 56%; that for `CC(C)(C)OC(=O)Nc1ccc(CNC23CC4CC(CC(C4)C2)C3)cc1` was 13%.
In turn, `O=[N+]([O-])c1ccccc1CNC12CC3CC(CC(C3)C1)C2` came in with an inhibition of 48%.
The value for `c1cc(-c2nnn[nH]2)ccc1CNC12CC3CC(CC(C3)C1)C2` was 6%.
The value for `Fc1ccc(CNC23CC4CC(CC(C4)C2)C3)cc1` was 77%.
For `OCc1ccc(CNC23CC4CC(CC(C4)C2)C3)cc1` the value was 26%.
In the case of `O=[N+]([O-])c1ccc(CNC23CC4CC(CC(C4)C2)C3)cc1`, the inhibition was determined as 49%.
The value for `COc1ccc(COC23CC4CC(CC(C4)C2)C3)cc1` was 51%.
The value for `COc1cc(O)ccc1CNC12CC3CC(CC(C3)C1)C2` was 0%.
For `Oc1ccc(CNC23CC4CC(CC(C4)C2)C3)cc1Cl` the value was 78%; for `c1ccc(CNC23CC4CC(CC(C4)C2)C3)nc1`, 12%; for `c1cc2c(cc1CNC13CC4CC(CC(C4)C1)C3)OCO2`, 54%.
Take `Oc1ccc(CNC23CC4CC(CC(C4)C2)C3)cc1F`: the inhibition is 65%.
In turn, `NC(=O)c1ccc(CNC23CC4CC(CC(C4)C2)C3)cc1` returned an inhibition of 7%.
For `N#Cc1ccc(CNC23CC4CC(CC(C4)C2)C3)cc1` the value was 36%; for `COc1ccc(CNC23CC4CC(CC(C4)C2)C3)cc1`, 43%; for `Oc1ccc(CNC23CC4CC(CC(C4)C2)C3)c(O)c1`, 64%.
The value for `Oc1cc(F)ccc1CNC12CC3CC(CC(C3)C1)C2` was 87%; that for `Oc1ccc(CNC23CC4CC(CC(C4)C2)C3)c(Cl)c1` was 78%; that for `Oc1ccc(CNC23CC4CC(CC(C4)C2)C3)cc1O` was 44%.
For `c1ccc(CNC23CC4CC(CC(C4)C2)C3)cc1` the value was 77%; for `COC(=O)[C@H](Cc1cnc[nH]1)NCC12CC3CC(CC(C3)C1)C2`, 27%.
